In ChEMBL document CHEMBL4680065, “Pharmacophore-based screening of diamidine small molecule inhibitors for protein arginine methyltransferases” (RSC Med Chem, 2021):
pIC50: −log10 of the molar value. Active and inactive are the calls of the source. No cut-off for these calls is given here.

How the values were obtained:
[1] = molecular target: T1, Histone-lysine N-methyltransferase EHMT2 (Homo sapiens, UniProt Q96KQ7); assay: Inhibition of recombinant His-tagged human G9a expressed in Escherichia coli BL21 (DE3) using biotin-labeled histone H3-20 peptide as substrate incubated for 30 mins in presence of [3H]-SAM cofactor by scintillation proximity assay
T1 sequence (Q96KQ7 whole entry): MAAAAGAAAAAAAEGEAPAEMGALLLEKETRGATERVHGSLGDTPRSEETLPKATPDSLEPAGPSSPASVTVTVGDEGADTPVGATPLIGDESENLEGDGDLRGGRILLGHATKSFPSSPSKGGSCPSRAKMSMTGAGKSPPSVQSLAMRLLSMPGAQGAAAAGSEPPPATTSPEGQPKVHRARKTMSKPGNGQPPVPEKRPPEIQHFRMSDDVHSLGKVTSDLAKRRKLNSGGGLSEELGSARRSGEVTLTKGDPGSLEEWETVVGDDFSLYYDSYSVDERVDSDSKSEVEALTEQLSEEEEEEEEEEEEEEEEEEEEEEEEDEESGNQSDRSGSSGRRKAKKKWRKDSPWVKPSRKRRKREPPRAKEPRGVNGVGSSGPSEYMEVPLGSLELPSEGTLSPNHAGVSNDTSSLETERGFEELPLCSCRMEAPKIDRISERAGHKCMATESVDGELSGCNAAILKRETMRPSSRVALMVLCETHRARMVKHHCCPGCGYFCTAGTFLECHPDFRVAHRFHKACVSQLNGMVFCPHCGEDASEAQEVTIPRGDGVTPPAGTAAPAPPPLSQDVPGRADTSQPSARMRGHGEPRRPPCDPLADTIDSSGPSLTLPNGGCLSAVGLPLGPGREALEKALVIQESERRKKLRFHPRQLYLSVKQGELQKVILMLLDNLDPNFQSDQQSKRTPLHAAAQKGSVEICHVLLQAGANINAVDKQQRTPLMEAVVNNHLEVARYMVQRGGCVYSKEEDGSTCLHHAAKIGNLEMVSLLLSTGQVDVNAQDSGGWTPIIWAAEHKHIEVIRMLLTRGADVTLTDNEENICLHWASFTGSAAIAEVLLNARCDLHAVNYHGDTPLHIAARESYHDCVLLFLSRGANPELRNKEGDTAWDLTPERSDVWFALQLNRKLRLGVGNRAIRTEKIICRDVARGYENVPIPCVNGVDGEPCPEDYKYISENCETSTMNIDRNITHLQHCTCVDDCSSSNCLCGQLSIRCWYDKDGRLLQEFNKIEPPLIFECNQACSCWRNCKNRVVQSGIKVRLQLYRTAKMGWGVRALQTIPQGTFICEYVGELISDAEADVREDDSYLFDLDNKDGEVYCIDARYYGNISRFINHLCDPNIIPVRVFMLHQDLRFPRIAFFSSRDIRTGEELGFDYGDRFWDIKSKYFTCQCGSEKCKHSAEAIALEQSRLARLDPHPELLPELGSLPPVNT
Summary of the method: (§1)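 The inhibitor was serially diluted and added to the enzyme, [3H]-SAM and substrate mixture, and methylated substrate was quantified by scintillation proximity assay. Reactions were held at initial rate, with yield under 10% and substrate near Km. PRMT3, PRMT8 and G9a were His-tagged human proteins, and PRMT7 was GST-tagged, all expressed in E. coli and affinity-purified.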

[2] = molecular target: Protein arginine N-methyltransferase 3 (Homo sapiens, UniProt O60678); assay: Inhibition of recombinant human His-tagged PRMT3 expressed in Escherichia coli BL21 (DE3) using biotin-labeled SMD1 as substrate incubated for 10 mins in presence of [3H]-SAM cofactor by scintillation proximity assay; summary of the method: as §1
[3] = molecular target: T2, Protein arginine N-methyltransferase 1 (Homo sapiens, UniProt Q99873); assay: Non-competitive inhibition of recombinant His-tagged PRMT1 (unknown origin) expressed in Escherichia coli BL21 (DE3) using varying levels of [3H]-SAM as cofactor
Summary of the method: (§2)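 His-tagged human PRMT1 was expressed in E. coli BL21(DE3) and Ni-affinity purified. IC50 was measured by SPA at varied SAM or biotinylated H4 peptide (0.3125–4.5 μM), with the other component fixed near its Km (0.5 μM); n = 2.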
Target sequence in this assay (Q99873 whole entry, looked up): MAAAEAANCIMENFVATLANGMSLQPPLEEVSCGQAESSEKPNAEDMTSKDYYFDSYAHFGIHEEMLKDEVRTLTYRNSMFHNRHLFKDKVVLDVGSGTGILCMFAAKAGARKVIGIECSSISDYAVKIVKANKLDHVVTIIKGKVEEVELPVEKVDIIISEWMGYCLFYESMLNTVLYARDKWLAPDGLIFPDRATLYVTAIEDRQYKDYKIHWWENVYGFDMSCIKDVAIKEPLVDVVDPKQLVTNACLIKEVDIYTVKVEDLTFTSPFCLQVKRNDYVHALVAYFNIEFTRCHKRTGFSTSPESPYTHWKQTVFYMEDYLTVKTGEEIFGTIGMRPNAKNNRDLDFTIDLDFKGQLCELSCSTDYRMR

[4] = molecular target: T2, Protein arginine N-methyltransferase 1; assay: Inhibition of recombinant human His-tagged PRMT1 expressed in Escherichia coli BL21 (DE3) using biotin-labeled histone H4-20 as substrate incubated for 8 mins in presence of [3H]-SAM cofactor by scintillation proximity assay
Target sequence in this assay (Q99873 whole entry): as the sequence (Q99873 whole entry, looked up) above

[5] = molecular target: T2, Protein arginine N-methyltransferase 1; assay: Non-competitive inhibition of recombinant His-tagged PRMT1 (unknown origin) expressed in Escherichia coli BL21 (DE3) using varying levels of biotin-labeled histone H4-20 as substrate; summary of the method: as §2
Target sequence in this assay (Q99873 whole entry, looked up): as above

[6] = tested on: CMK; assay: Antiproliferative activity against human CMK cells assessed as inhibition of cell growth measured after 72 hrs by CellTiter-Glo assay; format: functional, cell-based
Summary of the method: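 Cells were cultured with the test agent, serially diluted, for 72 h. The control received the same amount of DMSO. Cell viability was then measured, and IC50 values were taken from sensitivity curves.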

[7] = molecular target: T3, Protein arginine N-methyltransferase 7 (Homo sapiens, UniProt Q9NVM4); assay: Inhibition of recombinant GST-tagged PRMT7 (unknown origin) expressed in Escherichia coli using biotin-labeled SMD1 as substrate incubated for 120 mins in presence of [3H]-SAM cofactor by scintillation proximity assay; summary of the method: as §1
T3 sequence (Q9NVM4 whole entry): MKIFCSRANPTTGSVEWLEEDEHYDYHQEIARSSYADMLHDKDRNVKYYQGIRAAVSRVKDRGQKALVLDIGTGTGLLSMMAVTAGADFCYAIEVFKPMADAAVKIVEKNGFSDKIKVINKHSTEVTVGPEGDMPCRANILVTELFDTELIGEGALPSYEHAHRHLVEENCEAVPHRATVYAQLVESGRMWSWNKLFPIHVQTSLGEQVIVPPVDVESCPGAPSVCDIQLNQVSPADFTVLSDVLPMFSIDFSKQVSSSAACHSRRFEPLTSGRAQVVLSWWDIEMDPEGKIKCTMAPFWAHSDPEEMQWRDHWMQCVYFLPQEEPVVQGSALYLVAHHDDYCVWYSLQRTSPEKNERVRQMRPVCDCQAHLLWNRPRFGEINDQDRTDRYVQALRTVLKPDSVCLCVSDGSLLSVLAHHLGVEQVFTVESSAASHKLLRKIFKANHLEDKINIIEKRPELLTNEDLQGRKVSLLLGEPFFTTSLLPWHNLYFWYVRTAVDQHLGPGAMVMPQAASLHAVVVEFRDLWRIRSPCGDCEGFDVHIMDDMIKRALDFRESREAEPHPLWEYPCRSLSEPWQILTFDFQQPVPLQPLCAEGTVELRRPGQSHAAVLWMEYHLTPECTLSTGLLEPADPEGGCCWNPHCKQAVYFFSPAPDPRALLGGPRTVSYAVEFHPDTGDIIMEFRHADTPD

Sequence of Protein arginine N-methyltransferase 3 (O60678 whole entry): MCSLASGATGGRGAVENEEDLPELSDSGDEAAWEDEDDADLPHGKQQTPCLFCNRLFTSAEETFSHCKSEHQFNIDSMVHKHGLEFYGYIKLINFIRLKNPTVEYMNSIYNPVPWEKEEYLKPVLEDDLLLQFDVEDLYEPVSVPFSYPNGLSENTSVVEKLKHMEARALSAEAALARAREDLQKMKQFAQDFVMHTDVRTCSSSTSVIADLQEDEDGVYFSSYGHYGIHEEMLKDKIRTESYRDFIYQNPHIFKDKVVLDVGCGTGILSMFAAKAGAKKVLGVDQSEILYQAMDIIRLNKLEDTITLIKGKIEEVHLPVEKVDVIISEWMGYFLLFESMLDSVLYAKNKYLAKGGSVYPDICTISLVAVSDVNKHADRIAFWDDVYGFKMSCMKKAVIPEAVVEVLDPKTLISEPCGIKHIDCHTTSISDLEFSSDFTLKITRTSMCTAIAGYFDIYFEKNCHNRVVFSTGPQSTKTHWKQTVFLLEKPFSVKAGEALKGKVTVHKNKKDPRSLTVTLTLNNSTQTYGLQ

SMILES: N=C(N)c1ccc(Nc2ccc(-c3cc4ccc(C(=N)N)cc4[nH]3)cc2)cc1
- pIC50 [1]: 5.43
- pIC50 [2]: 5.47
- inhibition [3]: Active
- pIC50 [4]: 5.59
- inhibition [5]: Active
- pIC50 [6]: 5.88
- pIC50 [7]: 4.63
